Experiments:
Hepatitis C virus = test: Antiviral activity against HCV J6/JFH/JC1 infected in human Huh7.5 cells incubated for 72 hrs by In-Cell Western assay; format: functional, organism-based, Hepacivirus hominis; settings: J6/JFH/JC1, Huh7.5, 72 h
In short: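 Huh7.5 cells infected with HCVcc (MOI 0.1) and treated with compound at the same time for 72 h. Cells fixed with PFA, permeabilized, then stained for HCV Core and GAPDH with IR-dye secondaries. Core signal normalized to GAPDH. Eight-step 1:5 dilutions in triplicate; EC50 by Reed & Muench; mean of three experiments.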

[1] = Cytotoxicity in human Huh7.5 cells assessed as reduction in cell viability incubated for 96 hrs by MTT assay; format: cell-based
In short: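 Huh7.5 cells seeded 24 h before compound addition. Viability read by MTT at 96 h. Eight-step 1:5 serial dilutions in triplicate; CC50 by Reed & Muench; three independent experiments.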

[2] = Selectivity index, ratio of CC50 for cytotoxicity in human Huh7.5 cells assessed as reduction in cell viability incubated for 96 hrs by MTT assay to EC50 for antiviral activity against HCV J6/JFH/JC1 infected in human Huh7.5 cells incubated for 72 hrs by In-Cell Western assay; format: toxicity, cell-based; settings: read-out: Ratio CC50/EC50
In short: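 HCVcc (MOI=0.1) infected Huh7.5 cells co-treated with eight-step 1:5 serial dilutions, triplicate wells. After 72 h, fixed, permeabilized, and stained for HCV Core and GAPDH with IR-dye secondaries. Core normalized to GAPDH. CC50 came from MTT at 96 h in uninfected Huh7.5 cells. EC50/CC50 were derived by Reed & Muench, mean ± SD of three independent experiments.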

Row | EC50 (Hepatitis C virus) [µM] | Compound | CC50 at 96 h [1] [µM] | selectivity ratio [2]
1 | 13.7 | N#Cc1ccc(NCc2ccccn2)cc1CN1CCN(c2ccc(Cl)cc2)CC1 | > 200 | > 14
2 | 0.814 | N#Cc1ccc(OCCN2CCCC2)cc1CN1CCN(c2ccc(Cl)cc2)CC1 | 16.6 | 20
3 | 1.05 | CN(C)CCN(C)c1ccc(C#N)c(CN2CCN(Cc3ccc(Cl)cc3)CC2)c1 | 15.6 | 14
4 | 0.289 | CNCCN(C)c1ccc(C#N)c(CN2CCN(c3ccc(Cl)cc3)CC2)c1 | 15.8 | 54
5 | 0.454 | CCN1CCCC1CNc1ccc(C#N)c(CN2CCN(c3ccc(Cl)cc3)CC2)c1 (stereo not drawn) | 7.64 | 16
6 | 2.74 | CN(C)CCN(C)c1ccc(C#N)c(CN2CCN(c3ccncc3)CC2)c1 | 44.7 | 16
7 | 0.936 | CN(C)CCN(C)c1cccc(CN2CCN(c3ccc(Cl)cc3)CC2)c1 | 13.6 | 14
8 | 0.142 | CN(C)CCN(C)c1ccc(C#N)c(CN2CCC(c3ccc(Cl)cc3)CC2)c1 | 3.75 | 26
9 | 0.952 | CN(C)CCNc1ccc(C#N)c(CN2CCN(c3ccc(Cl)cc3)CC2)c1 | 14.8 | 15
10 | 0.783 | CN1CCN(c2ccc(C#N)c(CN3CCN(c4ccc(Cl)cc4)CC3)c2)CC1 | 16.1 | 20
11 | 119 | CC(C)CCNc1ccc(C#N)c(CN2CCN(c3ccc(Cl)cc3)CC2)c1 | > 200 | > 1
12 | 0.203 | Cc1cc(Cl)ccc1N1CCN(Cc2cc(N(C)CCN(C)C)ccc2C#N)CC1 | 10.1 | 49
13 | 6.43 | CN(C)CCN(C)c1ccc(C#N)c(CN2CCN(c3ccc(N)cc3)CC2)c1 | 55.2 | 8
14 | 0.205 | CN(C)CCN(C)c1ccc(C#N)c(CN2CCN(c3ccc(Cl)cc3F)CC2)c1 | 13.2 | 64
15 | 35 | CN(C)CCN(C)c1ccc(C#N)c(CN2CCNCC2)c1 | > 200 | > 5
16 | 7.29 | CCC(=O)N(C)CCN(C)c1ccc(C#N)c(CN2CCN(c3ccc(Cl)cc3)CC2)c1 | 40 | 5
17 | 0.217 | CN(C)CCN(C)c1ccc(C#N)c(CN2CCN(c3ccc(Cl)cc3[N+](=O)[O-])CC2)c1 | 12.5 | 57
18 | 0.749 | CN(C)CCN(C)c1ccc(C#N)c(CN2CCN(c3ccc(F)cc3)CC2)c1 | 52.1 | 70
19 | 0.423 | CN(C)CCCN(C)c1ccc(C#N)c(CN2CCN(c3ccc(Cl)cc3)CC2)c1 | 15.6 | 36
20 | 4.69 | N#Cc1ccc(NCCN2CCOCC2)cc1CN1CCN(c2ccc(Cl)cc2)CC1 | 76.3 | 16
21 | 0.399 | Cc1ccc(N2CCN(Cc3cc(N(C)CCN(C)C)ccc3C#N)CC2)cc1 | 36.2 | 90
22 | 57.5 | CN(C)c1ccc(C#N)c(CN2CCN(c3ccc(Cl)cc3)CC2)c1 | > 200 | > 3
23 | 1.87 | CN(C)CCN(C)c1ccc(C#N)c(CN2CCN(c3ccc(C#N)cc3)CC2)c1 | 9.05 | 4
24 | 0.902 | CN(C)CCN(C)c1ccc(C#N)c(CN2CCN(c3ccccc3)CC2)c1 | 50.2 | 55
25 | 79.4 | N#Cc1ccc(N2CCNC(=O)C2)cc1CN1CCN(c2ccc(Cl)cc2)CC1 | > 200 | > 2
26 | 1.44 | COc1ccc(N2CCN(Cc3cc(N(C)CCN(C)C)ccc3C#N)CC2)cc1 | 45.5 | 31

Source: ChEMBL document CHEMBL4613269, “2-((4-Arylpiperazin-1-yl)methyl)benzonitrile Derivatives as Orally Available Inhibitors of Hepatitis C Virus with a Novel Mechanism of Action” (J Med Chem, 2020)
